Test results: ChEMBL document CHEMBL1122896, “Comparative computer graphics and solution studies of the DNA interaction of substituted anthraquinones based on doxorubicin and mitoxantrone” (1985)

Tests used:
Nucleic Acid [1] = assay: Compound was evaluated for DNA binding affinity; assay type: nucleic-acid assay; details: Bos taurus
In short: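 Drug solution (5 × 10^-5 M, 3 mL; three samples) was titrated with sequential aliquots of 2.5 × 10^-3 M DNA. Absorbance was read at the unbound-drug λmax after equilibration, against a buffer blank. Free and bound drug were derived from the fractional decrease in extinction. Affinity K and site number n were taken from a Scatchard plot.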

HEp-2 [2] = assay: Antiproliferative effect against Hep2 cell lines at a concentration of 1 uM; assay type: functional, Homo sapiens
HeLa [3] = assay: Antiproliferative effect against HeLa cell lines at a concentration of 1 uM; assay type: functional, Homo sapiens
Mus musculus [4] = assay: In vivo antileukemic activity against P-388 cells in mice and the treated /control value was determined at schedule Q01Dx01 at a dose of 8 mg/kg; assay type: functional
In short: (§1)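 Mice bearing P-388 leukaemia received the hydrochloride salts as a single dose on day 3 after inoculation (Q01D×01). Activity is expressed as treated/control (T/C).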

Mus musculus [5] = assay: In vivo antileukemic activity against P-388 cells in mice and the treated /control value was determined at schedule Q01Dx01 at a dose of 64 mg/kg; assay type: functional; in short: as §1
Mus musculus [6] = assay: In vivo antileukemic activity against P-388 cells in mice and the treated /control value was determined at schedule Q01Dx01 at a dose of 128 mg/kg; assay type: functional; in short: as §1
Mus musculus [7] = assay: In vivo antileukemic activity against P-388 cells in mice and the treated /control value was determined at schedule Q01Dx01 at a dose of 16 mg/kg; assay type: functional; in short: as §1
Mus musculus [8] = assay: In vivo antileukemic activity against P-388 cells in mice and the treated /control value was determined at schedule Q01Dx01 at a dose of 1 mg/kg; assay type: functional; in short: as §1
Mus musculus [9] = assay: In vivo antileukemic activity against P-388 cells in mice and the treated /control value was determined at schedule Q01Dx01 at a dose of 2 mg/kg; assay type: functional; in short: as §1
Mus musculus [10] = assay: In vivo antileukemic activity against P-388 cells in mice and the treated /control value was determined at schedule Q01Dx01 at a dose of 32 mg/kg; assay type: functional; in short: as §1
Mus musculus [11] = assay: In vivo antileukemic activity against P-388 cells in mice and the treated /control value was determined at schedule Q01Dx01 at a dose of 4 mg/kg; assay type: functional; in short: as §1
Nucleic Acid [12] = assay: Concentration to give comigration of ccc PM-2 DNA with nicked PM-2 DNA under electrophoresis was evaluated.; assay type: nucleic-acid assay; details: unidentified phage
In short: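 Agarose tube gels (1%, pH 7.4 Tris-Cl/EDTA/NaCl/acetate buffer) contained drug at final 0.00–1.00 µg/mL. PM-2 ccc-DNA was loaded with drug at a 5:1 DNA phosphate:drug ratio and run at 45 V, 20–25 °C, for 3–4 h. Gels were stained with ethidium. The critical concentration is where ccc-DNA comigrates with nicked PM-2 DNA.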

HEp-2 [13] = assay: Antiproliferative effect against Hep2 cell lines at a concentration of 10.0 uM; assay type: functional, Homo sapiens
HeLa [14] = assay: Antiproliferative effect against HeLa cell lines at a concentration of 10.0 uM; assay type: functional, Homo sapiens
Mus musculus [15] = assay: In vivo antileukemic activity against P-388 cells in mice and the treated /control value was determined at schedule Q04Dx03 at a dose of 4 mg/kg
Mus musculus [16] = assay: In vivo antileukemic activity against P-388 cells in mice and the treated /control value was determined at schedule Q04Dx03 at a dose of 8 mg/kg
Mus musculus [17] = assay: In vivo antileukemic activity against P-388 cells in mice and the treated /control value was determined at schedule Q04Dx03 at a dose of 16 mg/kg

| Structure (SMILES) | Affinity constant (Nucleic Acid [1]) [M⁻¹] | No. of untreated cells (HEp-2 [2]) [%] | No. of untreated cells (HeLa [3]) [%] | T/C (Mus musculus [4]) | T/C (Mus musculus [5]) | T/C (Mus musculus [6]) | T/C (Mus musculus [7]) | T/C (Mus musculus [8]) | T/C (Mus musculus [9]) | T/C (Mus musculus [10]) | T/C (Mus musculus [11]) | Critical concentration (Nucleic Acid [12]) [µg/mL] | No. of untreated cells (HEp-2 [13]) [%] | No. of untreated cells (HeLa [14]) [%] | T/C (Mus musculus [15]) | T/C (Mus musculus [16]) | T/C (Mus musculus [17]) |
| --- | --- | --- | --- | --- | --- | --- | --- | --- | --- | --- | --- | --- | --- | --- | --- | --- | --- |
| CCN(CC)CCNc1ccc(NCCN(CC)CC)c2c1C(=O)c1ccccc1C2=O | 3.17e+06 | 88 | 98 | 107 | 97 | 111 | 112 | 117 | 95 | 103 | 100 | 0.16 | – | – | – | – | – |
| CCN(CC)CCNc1cccc2c1C(=O)c1c(NCCN(CC)CC)cccc1C2=O | 1.71e+06 | – | – | 107 | – | – | – | – | 104 | – | 105 | 0.4 | 84 | 64 | 91 | 98 | 102 |
| CCN(CC)CCNc1cccc2c1C(=O)c1ccccc1C2=O | 1.48e+06 | – | – | 100 | – | – | 95 | 105 | 98 | – | 100 | 0.8 | 92 | 96 | – | – | – |
| CCN(CC)CCNc1cccc2c1C(=O)c1cccc(NCCN(CC)CC)c1C2=O | 3.97e+06 | 64 | 75 | 98 | 105 | 92 | 105 | 102 | 98 | 100 | 107 | 0.16 | – | – | – | – | – |
| COc1cccc2c1C(=O)c1c(O)c3c(c(O)c1C2=O)C[C@@](O)(C(=O)CO)C[C@@H]3O[C@H]1C[C@H](N)[C@H](O)[C@H](C)O1 [DOXORUBICIN] | – | 56 | 52 | – | – | – | – | – | – | – | – | – | – | – | – | – | – |
